In brackets after ≈: the same amount, converted by molar mass.

What all share (assay type): functional, cell-based
Assay [1] has as its system A549. In words: Anticancer activity against human A549 cells after 72 hrs by sulforhodamine B assay. To be noted: A549, 72 h.
The test system of assay [2] is SK-OV-3. In words: Anticancer activity against human SKOV3 cells after 72 hrs by sulforhodamine B assay. As to conditions: SK-OV-3, 72 h. In outline: (§1)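 Cells kept in RPMI 1640 with 10% FBS and passaged with trypsin-EDTA. Seeded at 1-2 × 10^4 cells/well and grown 24 h, then given compounds dissolved in culture medium, in triplicate. Exposure 48 h at 37 °C in 5% CO2. Fixed with cold 10% TCA, stained with 0.4% SRB in 1% acetic acid, dye solubilized in 10 mM Tris base (pH 10.5), absorbance read at 520 nm. IC50 is the concentration giving 50% inhibition.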
For orientation: In SRB staining, fixed cells bind dye roughly in proportion to their protein.

In assay [3] the test system is SK-MEL-2. The experiment in a line: Anticancer activity against human SK-MEL-2 cells after 72 hrs by sulforhodamine B assay. As to conditions: SK-MEL-2, 72 h. In outline: as §1
Assay [4] deals with XF498. In words: Anticancer activity against human XF498 cells after 72 hrs by sulforhodamine B assay. To be noted: XF498, 72 h. In outline:
as §1

In assay [5] the test system is HCT-15. The experiment in a line: Anticancer activity against human HCT15 cells after 72 hrs by sulforhodamine B assay. To be noted: HCT-15, 72 h. The procedure, abridged: as §1

On to `CC1CCN(C(=O)CCCC[C@@H](C)O[C@@H]2O[C@@H](C)[C@H](O[C@@H]3O[C@@H](C)[C@H](O)C[C@H]3O)C[C@H]2O[C@@H]2O[C@@H](C)[C@H](O)C[C@H]2O)CC1`, for which the IC50 in assay [1] is 0.06 µg/mL (≈ 0.0971 µM); in assay [2], 0.03 µg/mL (≈ 0.0486 µM); in assay [3], 0.03 µg/mL (≈ 0.0486 µM); in assay [4], 0.06 µg/mL (≈ 0.0971 µM); in assay [5] it was 0.02 µg/mL (≈ 0.0324 µM).

Consider `C[C@H](CCCCC(=O)Nc1cccc(Br)c1)O[C@@H]1O[C@@H](C)[C@H](O[C@@H]2O[C@@H](C)[C@H](O)C[C@H]2O)C[C@H]1O[C@@H]1O[C@@H](C)[C@H](O)C[C@H]1O`, for which the IC50 in assay [1] stood at 0.07 µg/mL (≈ 0.101 µM); in assay [2], 0.07 µg/mL (≈ 0.101 µM); in assay [3], 0.09 µg/mL (≈ 0.13 µM); in assay [4] it was 0.05 µg/mL (≈ 0.0724 µM); in assay [5], 0.02 µg/mL (≈ 0.029 µM).

For the compound `CCCCCC[C@H](CCCCCCCCCCC(=O)O)O[C@@H]1O[C@@H](C)[C@H](O[C@@H]2O[C@@H](C)[C@H](O)C[C@H]2O)C[C@H]1O`, the concentration for half-maximal inhibition (IC50) in assay [1] stood at 0.64 µg/mL (≈ 1.14 µM); in assay [2], 0.32 µg/mL (≈ 0.571 µM); in assay [3], 0.33 µg/mL (≈ 0.588 µM); in assay [4] it was 0.43 µg/mL (≈ 0.767 µM); in assay [5], 0.53 µg/mL (≈ 0.945 µM).

For `C[C@H](CCCCC1CO1)O[C@@H]1O[C@@H](C)[C@H](O[C@@H]2O[C@@H](C)[C@H](O)C[C@H]2O)C[C@H]1O[C@@H]1O[C@@H](C)[C@H](O)C[C@H]1O` (some centres undefined), the IC50 in assay [1] worked out at 0.76 µg/mL (≈ 1.42 µM); in assay [2] it was 0.14 µg/mL (≈ 0.262 µM); in assay [3], 0.65 µg/mL (≈ 1.22 µM); in assay [4] it was 0.65 µg/mL (≈ 1.22 µM); in assay [5], 0.21 µg/mL (≈ 0.393 µM).

For `C[C@@H]1O[C@H]2O[C@@H](C)CCCCCCCCC(=O)O[C@@H]3C[C@@H](O)[C@@H](O[C@H]3C)O[C@@H]2C[C@H]1O`, the IC50 in assay [1] was found to be 0.63 µg/mL (≈ 1.42 µM); in assay [2], 0.73 µg/mL (≈ 1.64 µM); in assay [3], 0.33 µg/mL (≈ 0.742 µM); in assay [4] it was 0.34 µg/mL (≈ 0.765 µM); in assay [5], 0.65 µg/mL (≈ 1.46 µM).

On to `CCCCCC[C@@H](C)O[C@@H]1O[C@@H](C)[C@H](O)C[C@H]1O[C@@H]1O[C@@H](C)[C@H](OC(=O)CCCC)C[C@H]1OC(=O)CCCC`, for which the IC50 in assay [1] is 0.78 µg/mL (≈ 1.4 µM); in assay [2], 0.73 µg/mL (≈ 1.31 µM); in assay [3], 0.43 µg/mL (≈ 0.77 µM); in assay [4], 0.45 µg/mL (≈ 0.805 µM); in assay [5], 0.21 µg/mL (≈ 0.376 µM).

For the compound `C[C@H](CCCCC(=O)NCc1ccco1)O[C@@H]1O[C@@H](C)[C@H](O[C@@H]2O[C@@H](C)[C@H](O)C[C@H]2O)C[C@H]1O[C@@H]1O[C@@H](C)[C@H](O)C[C@H]1O`, the IC50 in assay [1] turned out to be 0.08 µg/mL (≈ 0.13 µM); in assay [2], 0.01 µg/mL (≈ 0.0162 µM); in assay [3] it was 0.04 µg/mL (≈ 0.065 µM); in assay [4] it was 0.07 µg/mL (≈ 0.114 µM); in assay [5] it was 0.06 µg/mL (≈ 0.0974 µM).

Take `C[C@H](CCCCCCN=[N+]=[N-])O[C@@H]1O[C@@H](C)[C@H](O[C@@H]2O[C@@H](C)[C@H](O)C[C@H]2O)C[C@H]1O[C@@H]1O[C@@H](C)[C@H](O)C[C@H]1O`: the IC50 in assay [1] stood at 0.24 µg/mL (≈ 0.427 µM); in assay [2] it was 0.14 µg/mL (≈ 0.249 µM); in assay [3], 0.33 µg/mL (≈ 0.588 µM); in assay [4] it was 0.43 µg/mL (≈ 0.766 µM); in assay [5], 0.14 µg/mL (≈ 0.249 µM).

`CCCCCC[C@H](CCCCCCCCCCC(=O)OC)O[C@@H]1O[C@@H](C)[C@H](O[C@@H]2O[C@@H](C)[C@H](O)C[C@H]2O)C[C@H]1O[C@@H]1O[C@@H](C)[C@H](O)C[C@H]1O`: the IC50 is 0.12 µg/mL (≈ 0.17 µM) in assay [1]; 0.24 µg/mL (≈ 0.34 µM) in assay [2]; 0.32 µg/mL (≈ 0.454 µM) in assay [3]; 0.32 µg/mL (≈ 0.454 µM) in assay [4]; 0.1 µg/mL (≈ 0.142 µM) in assay [5].

Take `C[C@H](CCCCC(=O)NCCCN1CCCC1=O)O[C@@H]1O[C@@H](C)[C@H](O)C[C@H]1O`: the IC50 in assay [1] amounted to 0.76 µg/mL (≈ 1.9 µM); in assay [2], 0.65 µg/mL (≈ 1.62 µM); in assay [3], 0.33 µg/mL (≈ 0.824 µM); in assay [4], 0.25 µg/mL (≈ 0.624 µM); in assay [5], 0.54 µg/mL (≈ 1.35 µM).

On to `C[C@H](CCCCC(=O)OCc1cccc(Oc2ccccc2)c1)O[C@@H]1O[C@@H](C)[C@H](O)C[C@H]1O`, for which the IC50 in assay [1] amounted to 0.24 µg/mL (≈ 0.523 µM); in assay [2], 0.54 µg/mL (≈ 1.18 µM); in assay [3], 0.13 µg/mL (≈ 0.284 µM); in assay [4], 0.52 µg/mL (≈ 1.13 µM); in assay [5], 0.75 µg/mL (≈ 1.64 µM).

For `CCc1ccc(NC(=O)CCCC[C@@H](C)O[C@@H]2O[C@@H](C)[C@H](O)C[C@H]2O)cc1`, the IC50 in assay [1] is 0.34 µg/mL (≈ 0.896 µM); in assay [2] it was 0.24 µg/mL (≈ 0.632 µM); in assay [3], 0.11 µg/mL (≈ 0.29 µM); in assay [4], 0.25 µg/mL (≈ 0.659 µM); in assay [5] it was 0.2 µg/mL (≈ 0.527 µM).

Turning to `C[C@@H]1CCCCCCCCC(=O)O[C@@H]2C[C@@H](O)[C@H](C)O[C@H]2O[C@@H]2C[C@@H](O)[C@H](C)O[C@H]2O1`, the IC50 in assay [1] amounted to 0.57 µg/mL (≈ 1.28 µM); in assay [2] it was 0.14 µg/mL (≈ 0.315 µM); in assay [3] it was 0.44 µg/mL (≈ 0.99 µM); in assay [4] it was 0.43 µg/mL (≈ 0.967 µM); in assay [5] it was 0.54 µg/mL (≈ 1.21 µM).

As for `COC(=O)CCCC[C@@H](C)O[C@@H]1O[C@@H](C)[C@H](O[C@@H]2O[C@@H](C)[C@H](O)C[C@H]2O)C[C@H]1O[C@@H]1O[C@@H](C)[C@H](O)C[C@H]1O`, the IC50 was determined as 0.13 µg/mL (≈ 0.236 µM) in assay [1]; 0.14 µg/mL (≈ 0.254 µM) in assay [2]; 0.41 µg/mL (≈ 0.745 µM) in assay [3]; 0.19 µg/mL (≈ 0.345 µM) in assay [4]; 0.21 µg/mL (≈ 0.381 µM) in assay [5].

On to `C=CCN1CCN(C(=O)CCCC[C@@H](C)O[C@@H]2O[C@@H](C)[C@H](O)C[C@H]2O)CC1`, for which the IC50 is 0.54 µg/mL (≈ 1.4 µM) in assay [1]; 0.32 µg/mL (≈ 0.832 µM) in assay [2]; 0.53 µg/mL (≈ 1.38 µM) in assay [3]; 0.62 µg/mL (≈ 1.61 µM) in assay [4]; 0.34 µg/mL (≈ 0.884 µM) in assay [5].

Consider `CCCCCCCCCCCCCCNC(=O)CCCC[C@@H](C)O[C@@H]1O[C@@H](C)[C@H](O)C[C@H]1O`, for which the IC50 in assay [1] came to 0.16 µg/mL (≈ 0.339 µM); in assay [2], 0.24 µg/mL (≈ 0.509 µM); in assay [3] it was 0.11 µg/mL (≈ 0.233 µM); in assay [4] it was 0.42 µg/mL (≈ 0.89 µM); in assay [5], 0.31 µg/mL (≈ 0.657 µM).

For the compound `C=CCCCCOC(=O)CCCC[C@@H](C)O[C@@H]1O[C@@H](C)[C@H](O)C[C@H]1O`, the IC50 in assay [1] stood at 0.12 µg/mL (≈ 0.335 µM); in assay [2], 0.31 µg/mL (≈ 0.865 µM); in assay [3] it was 0.22 µg/mL (≈ 0.614 µM); in assay [4], 0.15 µg/mL (≈ 0.418 µM); in assay [5], 0.12 µg/mL (≈ 0.335 µM).

In the case of `C[C@H](CCCCC(=O)O)O[C@@H]1O[C@@H](C)[C@H](O)C[C@H]1O` [DAUMONE], the IC50 in assay [1] was found to be 0.03 µg/mL (≈ 0.109 µM); in assay [2], 0.02 µg/mL (≈ 0.0724 µM); in assay [3], 0.07 µg/mL (≈ 0.253 µM); in assay [4], 0.09 µg/mL (≈ 0.326 µM); in assay [5] it was 0.05 µg/mL (≈ 0.181 µM).

With `COc1cccc2c1C(=O)c1c(O)c3c(c(O)c1C2=O)C[C@@](O)(C(=O)CO)C[C@@H]3O[C@H]1C[C@H](N)[C@H](O)[C@H](C)O1` [DOXORUBICIN], the IC50 in assay [2] was 0.024 µg/mL (≈ 0.0442 µM); in assay [3], 0.015 µg/mL (≈ 0.0276 µM); in assay [4], 0.19 µg/mL (≈ 0.35 µM); in assay [5] it was 0.02 µg/mL (≈ 0.0368 µM).

The term IC50 denotes the concentration that inhibits the measured activity by half. High values mean weaker potency, low ones greater potency.
